pIC50: −log10 of the molar value. “And” between values parts separate entries of the source, which are not always exact repeats. Identical values can stand only once. “Also recorded” adds a separate entry of the source.
What was measured:
DSS-induced colitis [1] = assay: DSS-induced colitis in mice: DAI score, colon length; assay type: in vivo; conditions: for improvement of DAI score or disease severity: 1 mg/kg orally every other day; for mice that developed severe colitis / mice that developed moderate colitis: n = 10
Summary of the method: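 Female C57BL/6 mice (6–8 weeks), randomized; 3% DSS in distilled water for 5 days, with water-only controls. Test compound or reference JAK inhibitor was given by oral gavage every other day in a pH-adjusted vehicle (80% v/v beta-cyclodextrin:water 1:4, 15% hyaluronic acid, 5% PBS); vehicle-only group. Stool consistency and occult blood were scored daily as DAI 0–3. Colon length was measured at sacrifice on day 5. Mean ± SD; ANOVA with Tukey.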

DSS-induced colitis [2] = assay: H&E staining of colon tissues, DSS-induced colitis; assay type: in vivo, mice
[3] = single oral dose of radiolabeled fedratinib ref 21; cited from earlier work
[4] = In vivo metabolite identification by LC-MS in plasma, colon and feces; conditions: mice, 10 mg/kg MMT3-72 orally, 6 h
JAK1 = JAK1 (Homo sapiens, UniProt P23458); assay: Kinase-Glo Max kinase assay, purified enzyme; assay type: biochemical; conditions: for pIC50: Enzyme IC50 JAK1, 0.1 mM ATP
JAK2 = JAK2 (Homo sapiens, UniProt O60674); assay: Kinase-Glo Max kinase assay, purified enzyme; assay type: biochemical; conditions: for pIC50: Enzyme IC50 JAK2, 0.1 mM ATP
JAK3 = molecular target: T1, JAK3 (Homo sapiens, UniProt P52333); assay: Kinase-Glo Max kinase assay, purified enzyme; assay type: biochemical
T1 sequence (P52333 1-1124): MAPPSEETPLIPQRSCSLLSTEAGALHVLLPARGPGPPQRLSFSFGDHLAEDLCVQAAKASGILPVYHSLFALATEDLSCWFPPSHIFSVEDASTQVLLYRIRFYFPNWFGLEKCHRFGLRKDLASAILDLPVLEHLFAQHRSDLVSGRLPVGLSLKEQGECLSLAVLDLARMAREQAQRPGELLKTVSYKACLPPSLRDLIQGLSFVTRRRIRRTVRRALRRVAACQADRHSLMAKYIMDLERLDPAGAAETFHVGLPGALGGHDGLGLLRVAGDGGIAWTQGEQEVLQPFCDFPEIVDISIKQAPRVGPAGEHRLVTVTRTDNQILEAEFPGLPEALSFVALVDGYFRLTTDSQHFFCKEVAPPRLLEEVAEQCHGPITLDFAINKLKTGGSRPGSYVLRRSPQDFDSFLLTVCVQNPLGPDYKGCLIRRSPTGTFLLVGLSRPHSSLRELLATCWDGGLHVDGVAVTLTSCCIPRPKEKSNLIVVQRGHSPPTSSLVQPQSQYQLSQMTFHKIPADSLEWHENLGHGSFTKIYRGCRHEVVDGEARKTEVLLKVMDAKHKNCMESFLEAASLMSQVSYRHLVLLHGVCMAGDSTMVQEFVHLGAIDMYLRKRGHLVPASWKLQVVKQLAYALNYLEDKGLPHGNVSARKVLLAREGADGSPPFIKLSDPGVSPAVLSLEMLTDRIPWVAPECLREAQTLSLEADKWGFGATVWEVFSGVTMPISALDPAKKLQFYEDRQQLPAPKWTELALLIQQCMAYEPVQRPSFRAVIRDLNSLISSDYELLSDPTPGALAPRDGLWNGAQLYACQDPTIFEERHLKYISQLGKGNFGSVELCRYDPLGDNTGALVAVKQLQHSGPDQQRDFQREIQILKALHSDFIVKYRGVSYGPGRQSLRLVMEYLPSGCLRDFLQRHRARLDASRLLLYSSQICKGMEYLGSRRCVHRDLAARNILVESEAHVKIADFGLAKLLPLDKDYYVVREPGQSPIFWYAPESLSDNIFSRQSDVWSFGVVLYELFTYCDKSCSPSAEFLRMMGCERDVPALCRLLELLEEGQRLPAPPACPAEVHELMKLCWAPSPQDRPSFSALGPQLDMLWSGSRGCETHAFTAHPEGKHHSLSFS

TYK2 = TYK2 (Homo sapiens, UniProt P29597); assay: Kinase-Glo Max kinase assay, purified enzyme; assay type: biochemical; conditions: for pIC50: Enzyme IC50 TYK2, 0.1 mM ATP
[5] = In vitro conversion of MMT3-72 to MMT3-72-M2 by colon contents; assay type: in vitro ADME, mice
Summary of the method: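 Fresh colon contents from female C57BL/6 mice (6–8 weeks) were suspended at 10% (w/v) in PBS as an azoreductase source, or boiled to deactivate. Test compound at 0.1 mM final was shaken at 1000 rpm, 37 °C. Aliquots at 0, 1, 2, 4, 6, 24 and 48 h were diluted 10-fold and extracted with acetonitrile. Parent and released metabolite were quantified by LC-MS/MS.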

[6] = Pharmacokinetic study in mice; assay type: in vivo
Summary of the method: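 Female C57BL/6 mice (6–8 weeks) were dosed orally at 10 mg/kg in the pH-adjusted beta-cyclodextrin/hyaluronic acid/PBS vehicle. Sacrifice at 0.5, 2, 4, 12 and 24 h; cardiac blood for plasma; intestinal tissue homogenized in PBS to 10%; intestinal contents homogenized in PBS. Parent and metabolite were measured by LC-MS/MS (C18, 0.1% formic acid water/acetonitrile gradient, 0.4 ml/min). Detection limit 2 ng/ml or 2 ng/g. n = 3, mean ± SD.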

phosphorylation of STAT3 = assay: Western blot of colon tissues: STAT3 and phosphorylated STAT3; assay type: in vivo, mice; conditions: DSS-induced colitis, oral MMT3-72
Summary of the method: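 Colon tissue came from the DSS colitis study. It was rinsed in cold PBS, homogenized in RIPA buffer, sonicated and centrifuged; protein was measured by BCA. 200 μg total protein per group underwent SDS electrophoresis and transfer to PVDF. Blots were probed overnight at 4 °C with antibodies to JAK2, STAT3, phospho-STAT3 (Tyr705) and GAPDH, then HRP secondary for 1 h at room temperature, and imaged.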

[7] = 10 mg/kg orally every other day

JAK1, sequence (P23458 whole entry): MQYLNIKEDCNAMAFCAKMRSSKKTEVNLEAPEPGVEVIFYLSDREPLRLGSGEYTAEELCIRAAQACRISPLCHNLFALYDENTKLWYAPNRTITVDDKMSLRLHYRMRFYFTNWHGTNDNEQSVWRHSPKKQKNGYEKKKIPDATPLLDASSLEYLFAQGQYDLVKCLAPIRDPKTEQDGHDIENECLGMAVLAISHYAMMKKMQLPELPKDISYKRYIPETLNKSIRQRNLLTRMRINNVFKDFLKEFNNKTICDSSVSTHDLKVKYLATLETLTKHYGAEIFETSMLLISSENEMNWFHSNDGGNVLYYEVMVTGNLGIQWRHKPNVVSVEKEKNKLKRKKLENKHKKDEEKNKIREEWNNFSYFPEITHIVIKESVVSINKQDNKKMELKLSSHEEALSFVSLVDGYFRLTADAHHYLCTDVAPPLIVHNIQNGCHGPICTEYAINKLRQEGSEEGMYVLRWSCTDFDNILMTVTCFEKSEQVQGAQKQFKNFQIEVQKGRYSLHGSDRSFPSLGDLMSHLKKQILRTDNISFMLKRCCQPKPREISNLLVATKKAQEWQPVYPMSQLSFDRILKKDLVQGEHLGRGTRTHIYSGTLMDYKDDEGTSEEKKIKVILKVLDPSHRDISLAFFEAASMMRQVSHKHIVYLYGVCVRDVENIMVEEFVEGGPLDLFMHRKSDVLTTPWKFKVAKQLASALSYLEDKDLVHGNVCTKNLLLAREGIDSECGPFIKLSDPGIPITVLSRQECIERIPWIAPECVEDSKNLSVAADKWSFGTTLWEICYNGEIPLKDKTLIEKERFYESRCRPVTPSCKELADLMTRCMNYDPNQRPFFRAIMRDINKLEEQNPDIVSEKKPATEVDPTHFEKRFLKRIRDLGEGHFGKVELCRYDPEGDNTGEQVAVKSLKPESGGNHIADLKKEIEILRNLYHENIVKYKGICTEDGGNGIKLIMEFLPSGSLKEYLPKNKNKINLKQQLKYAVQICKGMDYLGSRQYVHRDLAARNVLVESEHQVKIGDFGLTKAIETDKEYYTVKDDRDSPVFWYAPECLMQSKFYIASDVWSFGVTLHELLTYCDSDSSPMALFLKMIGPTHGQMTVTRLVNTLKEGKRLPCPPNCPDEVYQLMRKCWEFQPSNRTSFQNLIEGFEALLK
JAK2, sequence (O60674 whole entry): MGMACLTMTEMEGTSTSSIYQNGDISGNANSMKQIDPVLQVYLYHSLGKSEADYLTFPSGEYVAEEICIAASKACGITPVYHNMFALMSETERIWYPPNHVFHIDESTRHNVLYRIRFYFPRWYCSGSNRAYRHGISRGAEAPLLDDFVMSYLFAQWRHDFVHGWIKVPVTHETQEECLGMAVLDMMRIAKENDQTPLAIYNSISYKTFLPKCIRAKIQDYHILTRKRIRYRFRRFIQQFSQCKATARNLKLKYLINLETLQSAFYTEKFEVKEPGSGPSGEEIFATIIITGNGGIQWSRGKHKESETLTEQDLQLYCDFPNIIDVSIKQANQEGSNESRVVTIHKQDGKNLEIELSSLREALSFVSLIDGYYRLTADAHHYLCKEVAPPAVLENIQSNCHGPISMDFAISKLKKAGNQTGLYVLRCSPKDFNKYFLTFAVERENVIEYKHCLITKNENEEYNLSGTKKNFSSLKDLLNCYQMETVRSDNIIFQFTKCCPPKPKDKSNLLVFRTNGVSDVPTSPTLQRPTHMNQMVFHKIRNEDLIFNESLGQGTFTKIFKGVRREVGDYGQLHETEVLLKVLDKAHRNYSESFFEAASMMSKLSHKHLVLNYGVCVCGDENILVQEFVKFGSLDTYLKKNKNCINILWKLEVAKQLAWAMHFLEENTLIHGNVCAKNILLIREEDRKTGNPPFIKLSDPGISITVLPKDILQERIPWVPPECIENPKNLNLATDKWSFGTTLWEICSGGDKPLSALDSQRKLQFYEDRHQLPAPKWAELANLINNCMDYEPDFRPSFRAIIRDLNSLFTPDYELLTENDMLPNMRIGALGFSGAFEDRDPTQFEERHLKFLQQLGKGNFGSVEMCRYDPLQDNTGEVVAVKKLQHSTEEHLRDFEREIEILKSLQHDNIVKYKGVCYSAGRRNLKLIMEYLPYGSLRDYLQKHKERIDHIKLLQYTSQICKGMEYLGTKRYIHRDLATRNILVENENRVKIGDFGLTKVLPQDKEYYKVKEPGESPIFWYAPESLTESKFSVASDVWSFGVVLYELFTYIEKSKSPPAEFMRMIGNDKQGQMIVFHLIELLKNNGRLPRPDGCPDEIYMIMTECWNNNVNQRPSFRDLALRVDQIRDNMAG
TYK2, sequence (P29597 whole entry): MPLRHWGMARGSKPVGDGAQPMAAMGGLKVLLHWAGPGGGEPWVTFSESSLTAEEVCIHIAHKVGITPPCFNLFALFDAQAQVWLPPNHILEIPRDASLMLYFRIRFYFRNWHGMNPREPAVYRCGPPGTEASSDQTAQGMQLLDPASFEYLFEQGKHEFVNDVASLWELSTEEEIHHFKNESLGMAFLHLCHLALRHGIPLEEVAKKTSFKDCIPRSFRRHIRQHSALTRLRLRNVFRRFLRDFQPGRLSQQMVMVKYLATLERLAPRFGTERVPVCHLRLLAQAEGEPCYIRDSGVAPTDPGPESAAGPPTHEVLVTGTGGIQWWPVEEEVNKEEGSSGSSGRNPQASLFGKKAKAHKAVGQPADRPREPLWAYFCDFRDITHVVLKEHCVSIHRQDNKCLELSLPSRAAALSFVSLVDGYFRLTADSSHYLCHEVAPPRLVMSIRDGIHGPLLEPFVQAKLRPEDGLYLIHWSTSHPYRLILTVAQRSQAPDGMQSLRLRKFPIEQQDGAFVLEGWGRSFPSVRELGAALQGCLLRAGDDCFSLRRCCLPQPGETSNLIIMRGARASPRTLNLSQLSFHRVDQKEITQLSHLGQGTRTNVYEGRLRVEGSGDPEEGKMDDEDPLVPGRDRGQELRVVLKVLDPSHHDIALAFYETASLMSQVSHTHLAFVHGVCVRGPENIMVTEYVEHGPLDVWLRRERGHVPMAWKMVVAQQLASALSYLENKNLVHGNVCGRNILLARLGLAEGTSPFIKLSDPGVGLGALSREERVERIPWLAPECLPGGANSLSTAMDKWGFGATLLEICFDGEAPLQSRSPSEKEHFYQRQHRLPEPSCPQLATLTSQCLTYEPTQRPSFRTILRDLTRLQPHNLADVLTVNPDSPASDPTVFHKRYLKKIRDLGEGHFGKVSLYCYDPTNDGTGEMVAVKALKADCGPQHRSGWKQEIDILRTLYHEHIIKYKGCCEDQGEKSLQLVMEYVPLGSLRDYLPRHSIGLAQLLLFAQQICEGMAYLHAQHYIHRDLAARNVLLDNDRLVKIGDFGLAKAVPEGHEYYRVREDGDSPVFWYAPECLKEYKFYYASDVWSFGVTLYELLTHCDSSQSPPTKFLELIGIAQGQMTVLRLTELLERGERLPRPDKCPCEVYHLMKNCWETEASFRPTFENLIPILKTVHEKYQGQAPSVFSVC

pIC50 (JAK1)	pIC50 (JAK2)	pIC50 (JAK3)	pIC50 (TYK2)	Structure (SMILES)	improvement of DAI score or disease severity (DSS-induced colitis [1])	improvement of DAI score vs DSS-induced colitis (DSS-induced colitis [1]; 5 mg/kg orally every other day)	recovery of colon length from DSS-induced colitis (DSS-induced colitis [1]; 10 mg/kg)	improvement of DAI score vs DSS-induced colitis (DSS-induced colitis [1]; [7])	mice that developed severe colitis (DSS-induced colitis [1]; 10 mg/kg)	epithelial loss and infiltration of immune cells (H&E) (DSS-induced colitis [2]; 5 mg/kg)	epithelial loss and infiltration of immune cells (H&E) (DSS-induced colitis [2]; 10 mg/kg)	where detected (plasma, colon tissues, feces), in words [4]	also measured
				C[C@@H]1CCN(C(=O)CC#N)C[C@@H]1N(C)c1ncnc2[nH]ccc12 [tofacitinib, reference compound]	did not improve DAI score or disease severity	did not show any improvement in DAI score	recovered the colon length	showed improvement in DAI score	10%	did not show improvement in epithelial cell loss and infiltration of immune cells	moderate improvement		
				Cc1cnc(Nc2ccc(OCCN3CCCC3)cc2)nc1Nc1cccc(S(=O)(=O)NC(C)(C)C)c1 [fedratinib]									excreted in feces unchanged [3]: 23%; fedratinib-derived radioactivity excreted in feces [3]: ~77%
7.97	7.58	6.48	7.04	Cc1cnc(Nc2ccc(OCCO)cc2)nc1Nc1cccc(S(=O)(=O)NC(C)(C)C)c1 [MMT3-72-M2, N-(tert-butyl)-3-((2-((4-(2-hydroxyethoxy)phenyl)amino)-5methylpyrimidin-4-yl)amino)benzenesulfonamide]								only detected in the colon tissues and the feces with limited detection in the plasma	IC50 (JAK1; IC50 JAK1 expressed in ng/ml, converted from nM): ~10.6 nM; IC50 (JAK2; IC50 JAK2 expressed in ng/ml, converted from nM): ~25.7 nM; IC50 (TYK2; IC50 TYK2 expressed in ng/ml, converted from nM): ~89.3 nM; formation of MMT3-72-M2 from MMT3-72 ([5]; fresh colon contents): readily converted from MMT3-72; concentration at 12 h ([6]; female, C57BL/6, mouse, colon tissue, po, 10 mg/kg): 131 ng/g and ~285 nM; duration of effective concentrations in colon tissue ([6]; mice, 10 mg/kg MMT3-72 orally): 12 h; Cmax in plasma ([6]; mice, 10 mg/kg MMT3-72 orally, 10 mg/kg): < 8 ng/mL; time after which undetectable in plasma ([6]; mice, 10 mg/kg MMT3-72 orally, limit of detection 2 ng/ml): 4 h
6.43	6.20	5.28	5.33	Cc1cnc(Nc2ccc(OCCOc3ccc(/N=N/c4ccc(C(=O)NCCC(=O)O)cc4)cc3C(=O)O)cc2)nc1Nc1cccc(S(=O)(=O)NC(C)(C)C)c1 [MMT3-72, (E)-2-(2-(4-((4-((3-(N-(tertbutyl)sulfamoyl)phenyl)amino)-5-methylpyrimidin-2-yl)amino)phenoxy)ethoxy)-5-((4-((2-carboxyethyl)carbamoyl)phenyl)diazenyl)benzoic acid]	did not improve DAI score or disease severity	5 fold	recovered the colon length	10 fold	no mice	reduced epithelial loss and decreased infiltration of immune cells	reduced epithelial loss and decreased infiltration of immune cells	only detected in the feces	stability in heat-deactivated colon contents ([5]; boiled colon contents, aqueous environment): most MMT3-72 remained intact; MMT3-72 metabolized ([5]; fresh colon contents, within 48 h of incubation): more than 90%; detection in colon/GI tissue or systemic circulation/plasma ([6]; mice, 10 mg/kg MMT3-72 orally): not detected; mice that developed moderate colitis (DSS-induced colitis [1]; 5 mg/kg): 10%; mice that developed severe colitis (DSS-induced colitis [1]; 5 mg/kg): no mice; mice that developed moderate colitis (DSS-induced colitis [1]; 10 mg/kg): no mice; phosphorylation of STAT3 in colon tissue (phosphorylation of STAT3): effectively inhibit the phosphorylation of STAT3; also recorded: inhibited the phosphorylation of STAT3
